# Assay outcomes: PubChem BioAssay, Broad Institute
# An excerpt weighted towards active compounds, which were near 3.6% of everything screened.
# Wnt bcat act – Wnt/beta-catenin pathway activation | Wnt/beta-catenin reporter cell assay, activator, plate reader | activation, % at 9.35 µM | 300,000 tested, 1.2% active; in the data active means activation above about 30%, passing the limit was not always enough
# SR-BI DiI-HDL act – activators of SR-BI mediated HDL lipid uptake; CHO ldlA[mSR-BI] cells, DiI-HDL uptake fluorescence, 3 h; 100 = double the neutral-control signal; activation, % at 12.5 µM; 320,000 tested, 0.096% active; AID 504775;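 active means mean replicate activation of at least 60% and every replicate at or above 60%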
#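 Test system: SR-BI-overexpressing, LDLR-lacking CHO cells; Medium: Ham's F12 with 0.5% BSA, HEPES 25 mM, pH 7.4; Schedule: 3 h, 37 °C; Technique: bottom-read fluorescence, 550/595 nm.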
# SR-BI DiI inh – blocks mouse SR-BI lipid uptake from DiI-HDL. Q61009. ldlA[mSR-BI] CHO cells, DiI-HDL uptake fluorescence, 3 h. inhibition, % at 12.5 µM. 320,000 tested, 0.96% active. AID 488896;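 active means mean replicate inhibition of at least 70% and a set share of replicates each scoring 70 or more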
# Target sequence (Q61009 whole entry, looked up): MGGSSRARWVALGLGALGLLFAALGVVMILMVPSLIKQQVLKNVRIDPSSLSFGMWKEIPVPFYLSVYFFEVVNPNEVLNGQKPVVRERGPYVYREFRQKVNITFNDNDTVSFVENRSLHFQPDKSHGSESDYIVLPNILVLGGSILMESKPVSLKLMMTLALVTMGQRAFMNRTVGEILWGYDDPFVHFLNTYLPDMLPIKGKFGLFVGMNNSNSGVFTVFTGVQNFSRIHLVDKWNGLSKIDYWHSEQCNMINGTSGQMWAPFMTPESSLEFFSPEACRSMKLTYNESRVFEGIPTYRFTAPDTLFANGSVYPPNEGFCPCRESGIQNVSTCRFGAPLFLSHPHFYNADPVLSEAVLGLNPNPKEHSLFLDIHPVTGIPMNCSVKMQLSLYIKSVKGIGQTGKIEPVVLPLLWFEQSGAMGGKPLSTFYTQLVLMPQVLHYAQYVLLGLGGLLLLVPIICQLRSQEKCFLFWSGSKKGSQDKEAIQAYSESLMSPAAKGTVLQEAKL
# MITF TRPM1 HTS – increases MITF-driven TRPM1 promoter luciferase signal | activation, % at 12.5 µM | AID 588334 | SK-MEL-5 TRPM1-promoter luciferase, 24 h; % of positive control, neutral wells = 0 | 300,000 tested, 0.75% active;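 active means mean activation of at least 80% with every replicate also reaching 80%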
# HSF1 activator – increases HSF-1 driven luciferase reporter signal | NIH3T3-HGL HSF-1 luciferase reporter, MG132, 8 h; 100% = twice DMSO control signal | activation, % at 9 µM | 300,000 tested, 1.7% active | AID 504408;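 active means mean replicate activation of at least 50% with a set share of replicates each reaching 50%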
# A number is an active result; i = inactive; nt = not tested or not shown.
SMILES,Wnt bcat act,SR-BI DiI-HDL act,SR-BI DiI inh,MITF TRPM1 HTS,HSF1 activator
COc1ccc(NC(=O)/C=C/c2ccc(F)cc2)cn1,i,i,i,i,i
COC(=O)[C@]12C[C@H](CC(=O)N3CCN(C(=O)c4ccco4)CC3)C(=O)N(CCC3=CCCCC3)C1=C[C@H](COCc1ccccc1)O[C@@H]2C,i,nt,nt,nt,nt
COC(=O)c1cccc(NC(=O)/C=C/c2cccc([N+](=O)[O-])c2)c1,i,i,73,i,i
Brc1cccc(-c2nc3ccc(Br)cn3c2Cc2ccccc2)c1,i,nt,nt,nt,nt
N#CCC(CNc1ncc(C(F)(F)F)cc1Cl)OC(=O)c1ccc(Cl)cc1Cl (configuration not stated),i,i,i,i,79
COc1ccccc1-n1nnnc1SCC(=O)NCC1CCCO1 (configuration not stated),i,i,i,i,i
COC[C@@H](O)[C@H]1OCc2cc(OC)ccc2[C@@H]1/C=C/c1ccccc1,i,nt,nt,nt,nt
O=C(C(=O)N1CCN(S(=O)(=O)c2ccc(F)cc2)CC1)c1cccc(C(F)(F)F)c1,i,nt,nt,nt,nt
CCNc1sc(C(=O)c2cccs2)c(N)c1C#N,i,nt,nt,i,i
COc1cc(/C=C/C(=O)Nc2ccc(C(C)=O)cc2)cc(OC)c1OC,i,i,75,i,i
COc1ccc(NC(=O)C2(C)CCN2CCOc2ccccc2)cc1OC (configuration not stated),i,nt,nt,nt,nt
COc1ccc(CN2C(=O)c3ccccc3C2c2nnnn2-c2ccc3c(c2)OCCO3)cc1OC (configuration not stated),i,nt,nt,nt,nt
O=c1/c(=C\c2ccc(O)cc2)sc2nc(-c3ccccc3)c(-c3ccccc3)n12,i,nt,nt,i,i
COc1ccc(C(=O)CCNc2cccc(Cl)c2)cc1,69,i,i,i,i
CC(C)CC(=O)N1CC=CC[C@@H](c2ccc(Cl)cc2)N(Cc2ccc(Cl)cc2)C(=O)[C@@H]1Cc1ccccc1,i,i,i,i,nt
Nc1ncc(S(=O)(=O)c2ccc([N+](=O)[O-])cc2)s1,i,i,i,i,nt
CC(/C=N/Nc1nc2ccccc2[nH]1)=C\c1ccccc1,53.2,i,i,i,i
CC(=O)c1cccc(-c2cnc3c(NC=O)cc(-c4ccc(F)cc4)cn23)c1,i,nt,nt,nt,nt
Cc1cc(-n2c(C)cc(C(=O)CSc3ccccn3)c2C)no1,i,i,i,107.2,nt
O=C(Nc1ccc2c(c1)COC2=O)c1ccc(Cl)c(Cl)c1,i,i,72.2,i,i
Cc1ccc(S(=O)(=O)N2[C@H](CC(=O)c3ccc(F)cc3)OC[C@@H]2C)cc1,i,nt,nt,nt,nt
COC(=O)c1cc2c(c3c4cc(F)ccc4n(S(=O)(=O)c4ccccc4)c13)C(=O)N(C)C2,i,nt,nt,nt,nt
CC(=O)N1CCn2c3ccc(C)cc3c3cccc1c32,i,i,i,nt,65
O=C(Nc1ccc2c(c1)OCCO2)c1cnn(-c2ccccc2)n1,i,i,i,90,nt
CC(C)N1CCCC(C)(C(=O)Nc2cccc(Oc3ccccc3)c2)C1 (configuration not stated),i,nt,nt,nt,nt
SMILES,Wnt bcat act,SR-BI DiI-HDL act,SR-BI DiI inh,MITF TRPM1 HTS,HSF1 activator
C[C@@H]1CNC(=O)c2c(C(=O)N[C@H](C)c3ccccc3)ncn21,i,nt,nt,nt,nt
Oc1c(Br)cc(Br)cc1C=Nc1cccc2ncccc12,i,i,i,nt,62
CNc1cccc(-c2c(OC)cccc2OC)n1,i,nt,nt,nt,nt
Cc1ccc(/C=C/c2nnc(-c3ccccc3)o2)cc1,nt,i,i,i,55
CCc1nnc(N/N=C/c2ccccc2Cl)n1N,nt,i,i,i,72
O=C(N/N=C/c1cc([N+](=O)[O-])ccc1O)c1cc(-c2ccccc2)nc2ccccc12,i,i,129,i,i
CN(C)c1ccc(/C=C/c2ccncc2)cc1,43,i,i,i,nt
COc1ccc2oc(C(=O)Nc3nc(C)cs3)c(C)c2c1,51,i,i,i,nt
COc1ccc(Nc2nc3ccc(OC)cc3s2)cc1,i,i,i,91,i
Cc1nn(-c2ccccc2)c(C)c1C(=O)OCC(=O)N(C)c1ccccc1,i,i,i,i,nt
Cn1c(CCNC(=O)c2ccco2)nc2cc(NC(=O)c3ccccc3)ccc21,31.6,i,i,89.0,i
O=C(Nc1ccc(F)cc1F)c1csc(-c2cccs2)n1,34.5,i,i,i,i
NC(=O)NCCC1=CCCCC1,i,93,i,nt,i
C[C@H](c1ccccc1)N1C[C@H](COCc2ccccc2)Oc2cc(N3CC[C@@H](O)C3)ccc2S1(=O)=O,i,nt,nt,nt,nt
Cc1ccc(Nc2nc(Cl)nc(NC(C)(C)C)n2)cc1,i,i,i,99.9,i
O=C(c1ccc(F)cc1)n1ccc(-c2cnc(-c3ccccc3)s2)n1,nt,i,i,i,i
O=C(COC(=O)c1ccccc1C(=O)c1ccccc1)NCCc1ccccc1,i,i,i,i,55.4
O=C(C[n+]1ccc(C(=O)N/N=C/c2ccc(OCc3ccccc3)cc2)cc1)c1ccccc1,i,i,i,134,i
Oc1c(C(Nc2nccs2)c2ccc(C(F)(F)F)cc2)ccc2cccnc12 (configuration not stated),i,nt,nt,i,i
Cc1cnc(NC(=O)CCCNC(=O)c2ccc(Cl)cc2)s1,51.8,i,i,i,nt
Fc1ccc(Nc2c(-c3ccco3)nc3ccccn23)cc1,i,i,i,i,61.9
Cc1cc(C(=O)Nc2sc3c(c2C#N)CCC(C)C3)cs1 (configuration not stated),i,i,75,i,74
CN(Cc1ccccc1)C(=O)c1cccc(NC(=O)Cc2cccc(NC(=O)C3CCN(C(=O)CCc4ccccc4)CC3)c2)c1,i,nt,nt,nt,nt
N/C(Cc1ccc([N+](=O)[O-])cc1)=N\OC(=O)c1ccccc1F,i,i,i,i,66
O=C(NCC(c1cccs1)N1CCOCC1)c1cc(-c2ccc(F)cc2)nc2ccccc12 (configuration not stated),i,i,84,i,i
COc1cc(NC(=O)c2ccccc2)c(OC)cc1NC(=O)CN1C(=O)NC2(CCCCC2C)C1=O (configuration not stated),i,i,i,i,nt
O=C(NN=Cc1ccccc1OC(F)F)c1ccc(NS(=O)(=O)c2cccs2)cc1,i,i,82,nt,nt
O=C(NN=Cc1ccc(O)cc1O)c1ccccc1NS(=O)(=O)c1cccs1,i,i,97,nt,nt
CCCC(=O)N1CCC1(C)C(=O)Nc1ccc2c(c1)OCCO2 (configuration not stated),i,nt,nt,nt,nt
